Only some compounds are listed: those with a hit (about 1.8% of all), similar ones and a draw of the others.
SKN-1 inh: inhibitors of C. elegans SKN-1 | C. elegans VP596 Pgst-4::GFP/RFP ratio, acrylamide-induced, 24 h | inhibition, % at 21.8 µM | actives 0.49% (n = 360,000);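 active = interference check ratio from 0.5 to 1.5 plus GFP to RFP signal ratio inhibition reaching or exceeding a fixed threshold, cut at about 30% in these data, passing the limit was not always enough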
MsrA inh: inhibitors of bovine MsrA | purified bovine MsrA, absorbance read-out | actives 0.75% (n = 360,000) | inhibition, % at 15.5 µM | AID 651718; in the data active = inhibition above about 4.5%
MIN6 prolif-1: inducers of beta-cell replication in MIN6 cells; MIN6 cells proliferation, ATPlite luminescence, 48 h; cells starved in 0.2% serum; 100% = growth in 10% serum; proliferation, % at 10 µM; actives 0.29% (n = 330,000); AID 2380;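 active = compounds whose signal lies at least 3.5 SD above the mean of all wells on their plate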
DAGLB inhibitor: diacylglycerol lipase beta (human) inhibition. HEK293T DAGLB membrane lysate, EnzChek fluorogenic substrate. Q8NCG7. AID 504411. actives 0.059% (n = 340,000). inhibition, % at 5.17 µM; in the data active = inhibition above about 34%
Target sequence (Q8NCG7 whole entry, looked up): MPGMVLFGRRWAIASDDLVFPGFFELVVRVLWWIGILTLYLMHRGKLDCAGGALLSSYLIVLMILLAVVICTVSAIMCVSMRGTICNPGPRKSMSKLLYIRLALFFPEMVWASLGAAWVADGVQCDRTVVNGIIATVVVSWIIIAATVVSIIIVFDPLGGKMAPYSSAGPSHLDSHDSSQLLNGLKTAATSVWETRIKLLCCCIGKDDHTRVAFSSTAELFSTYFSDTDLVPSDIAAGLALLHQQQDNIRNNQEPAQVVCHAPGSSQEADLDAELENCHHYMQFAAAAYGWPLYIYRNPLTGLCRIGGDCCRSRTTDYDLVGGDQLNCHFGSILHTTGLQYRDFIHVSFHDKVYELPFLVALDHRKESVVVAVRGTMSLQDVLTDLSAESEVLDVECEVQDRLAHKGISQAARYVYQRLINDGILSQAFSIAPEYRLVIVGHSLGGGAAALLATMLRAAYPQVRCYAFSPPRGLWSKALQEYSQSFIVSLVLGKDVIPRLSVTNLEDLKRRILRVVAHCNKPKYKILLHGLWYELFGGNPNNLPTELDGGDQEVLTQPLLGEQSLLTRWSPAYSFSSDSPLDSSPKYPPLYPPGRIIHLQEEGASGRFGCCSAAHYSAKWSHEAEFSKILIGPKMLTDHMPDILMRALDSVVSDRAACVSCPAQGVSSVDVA
MT1-MMP act inh: inhibitors of human MT1-MMP activation. GFP/RFP ratio change, % at 20 µM. AID 651647. HT1080 RFP-PRO-GFP cells, GFP/RFP ratio fluorescence, overnight; percent of plate control window, DMSO zero. P50281. actives 0.061% (n = 360,000);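 active = GFP/RFP ratio change of at least 30% with cell ATP level not reduced by more than half and red fluorescence within 50% of control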
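Assay system: HT1080 RFP-PRO-GFP cells | Dosing: 20 µM single dose, 1% DMSO | Incubation: Cells overnight before dosing, compound overnight, 37 °C, 5% CO2 | Evaluation: GFP/RFP fluorescence ratio | Control set: DMSO-only wells and HT1080 RFP-L50D-GFP cell wells as references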
bovine MsrA act: activators of bovine methionine sulfoxide reductase A. actives 0.3% (n = 360,000). AID 602163. purified bovine MsrA, absorbance read-out. activation, % at 10.6 µM; in the data active = activation above about 7.5%
MIN6 prolif-2: MIN6 beta-cell replication induction, confirmed. shares compounds with MIN6 prolif-1. MIN6 beta-cell proliferation, ATPlite luminescence, 48 h; cells kept in 0.2% serum; scaled between 0.2% and 10% serum. proliferation increase, % at 50 µM. 920 tested, under 10 active;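 active = proliferation increase above 40% at any of the four tested concentrations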
A number is an active result; n = inactive; x = no result given.

SMILES | SKN-1 inh | MsrA inh | MIN6 prolif-1 | DAGLB inhibitor | MT1-MMP act inh | bovine MsrA act | MIN6 prolif-2
COc1cccc(NC(=O)CN(C)C(=O)c2cn(-c3ccccc3)nc2-c2cccnc2)c1 | n | n | 9.5 | n | n | n | n
Cc1ccccc1CN1[C@@H](CC(C)C)COc2cc(Br)ccc2S1(=O)=O | x | n | x | x | x | x | x
COCC(=O)Nc1ccc2c(c1)[C@H]1C[C@@H](CC(=O)NCC3CC3)O[C@H](CO)[C@H]1O2 | x | n | x | x | x | x | x
O=C(Nc1ccc(Br)cc1)C1CC(O)CN1C(=O)OCc1ccccc1 (stereo not drawn) | n | n | 11 | n | n | n | n
CC(=O)c1cccc(NC(=O)CSc2nc(C3CC3)nc3ccccc23)c1 | n | n | 0.0 | n | n | n | n
CCCC(=O)N(CCN(C(=O)CCC)c1ccccc1)c1ccccc1 | n | n | 8.8 | n | n | n | n
CC1(C)CC(NCc2ccccc2)=CC(=S)N1 | n | x | x | x | n | n | x
CCn1c(/C=C/c2c(C)n(CC)c3ccccc23)nc2ccccc2c1=O | n | n | n | n | n | n | x
O=C(NC1CCCC1)C1CCCN(S(=O)(=O)c2cccc3cccnc23)C1 (stereo not drawn) | n | n | 9.5 | n | n | n | n
CCOC(=O)C1CCN(c2ncnc3c2[nH]c2cccc(OC)c23)CC1 | n | n | n | n | n | n | x
CC(C)(C)c1ccc(S(=O)(=O)N2CCc3nc4ccccc4c(C(=O)O)c3C2)cc1 | n | n | n | n | n | n | x
Nc1nc(CSc2nc3ccccc3s2)nc(N2CCCCC2)n1 | n | n | 9.0 | n | n | n | n
c1cc2c3c(cccc3c1)NC1(CCCC1)N2 | n | n | x | n | n | n | x
CN(c1ccc(C(=O)Nc2cccnc2)cc1)S(=O)(=O)c1ccccc1 | n | n | 0.0 | n | n | n | n
CCCN1Cc2cccc(C(=O)Nc3ccc(CC)cc3)c2C1=O | n | n | 7.1 | n | n | n | n
O=C(COC(=O)C1CC2CCCC(C1)C2=O)Nc1ccccc1 (stereo not drawn) | n | n | n | n | n | n | x
Cn1c(SCC(=O)c2ccccc2)nnc1C1COc2ccccc2O1 (stereo not drawn) | n | n | 5.6 | n | n | n | n
O=C(CSc1n[nH]c(=O)n1-c1ccccc1)Nc1ccccc1 | n | n | n | x | n | n | x
CCN1CCN(c2nc(Nc3ccc(C)c(C)c3)nc(N)c2[N+](=O)[O-])CC1 | n | n | 0.0 | n | n | n | n
C(=N\Nc1nc(N2CCOCC2)nc(N2CCOCC2)n1)/c1ccncc1 | n | n | n | n | n | n | x
CCCCCCCCN1C(=O)[C@@H](CC(=O)N2CCC(c3ccccc3)CC2)C[C@@]2(C(=O)OC)C1=C[C@H](C(C)(C)C)O[C@@H]2C | x | n | x | x | x | x | x
CCC(=O)N1CCc2cc(S(=O)(=O)CCC(=O)Nc3cccc(F)c3)ccc21 | n | n | 8.9 | n | n | n | n
CCN(CC)C(=O)c1sc2nc(Cc3ccccc3)[nH]c(=O)c2c1C | n | n | n | n | n | n | x
CN1C(=O)N(C)c2ccc(Br)c3cccc1c23 | n | n | 8.6 | n | n | n | n
CCOC(=O)CNC(=O)N(C)[C@H]1C[C@H]2c3[nH]c4c(-c5ccccc5)cccc4c3CCN2C(=O)[C@H]1[C@H](C)O | x | n | x | x | x | x | x
SMILES | SKN-1 inh | MsrA inh | MIN6 prolif-1 | DAGLB inhibitor | MT1-MMP act inh | bovine MsrA act | MIN6 prolif-2
CC(=O)Nc1ccccc1OCC(O)CS(=O)(=O)c1ccc(C(F)(F)F)cn1 (stereo not drawn) | n | n | n | n | n | n | x
COCCN1Cc2cc(C(=O)OC)c3c(c2C1=O)c1ccccc1n3S(=O)(=O)c1ccc(C)cc1 | x | n | x | x | x | x | x
CCCN1Cc2cccc(C(=O)Nc3ccc4c(c3)OCO4)c2C1=O | n | n | 11 | n | n | n | n
COc1ccccc1NC(=O)Nc1cc(C(C)(C)C)nn1C | n | n | n | n | n | n | x
CCc1cccc2c(C(=S)N3CCOCC3)c[nH]c12 | n | n | n | n | n | n | x
Cc1ccc(C(c2sc3ncnn3c2O)N2CCC(C)CC2)cc1 (stereo not drawn) | n | n | 12 | n | n | n | n
CC(C)c1nc2n[nH]c(N)c2c2c1CCCC2 | n | n | 6.1 | n | n | n | n
O=C(NC(=S)Nc1ccc(CN2CCOCC2)cc1)c1cc2ccccc2o1 | n | n | n | n | n | n | x
CC(=O)Nc1nc(Cn2nnc(-c3ccc4c(c3)OCO4)n2)nc(N(C)C)n1 | n | n | 8.8 | n | n | n | n
COc1ccc(N(CC(=O)N/N=C/c2ccccc2F)S(=O)(=O)c2ccccc2)cc1 | n | n | n | n | n | n | x
c1csc(-c2ccc(N3CCOCC3)nn2)c1 | n | n | n | n | n | n | x
Cc1cc(NC(=O)CCC(=O)N(CC(C)C)C(C(=O)NC(C)(C)C)c2ccccc2Cl)no1 (stereo not drawn) | n | n | 6.7 | n | n | n | n
CCc1nnc(NC(=O)COc2ccccc2[N+](=O)[O-])s1 | n | n | 4.6 | n | n | n | n
O=C(C1CN(C(=O)c2cc3cc(Cl)ccc3o2)c2ccccc2O1)N1CCCCC1 (stereo not drawn) | n | n | n | n | n | n | x
Cc1ccc(OC(C)C(=O)Nc2ccc3c(c2)n(C)c(=O)n3C)cc1C (stereo not drawn) | n | n | 7.8 | n | n | n | n
COC(=O)c1ccsc1NC(=O)c1ccco1 | n | n | 11 | n | n | n | n
CCC(=O)Nc1c(OC(=O)CC)ccc2c(C)cc(=O)oc12 | n | n | 13 | n | n | n | n
COC1OC(COCc2ccccc2)C2OC(C)(C)OC2C1O (stereo not drawn) | x | n | x | x | x | x | x
CC(=O)Nc1cc2c(cc1[N+](=O)[O-])-c1ccccc1C2=NO | n | n | x | n | n | n | x
CCOc1ccc(C(=O)Nc2ccc3c(c2)OCO3)cc1OCC | n | n | 5.5 | n | n | n | n
CCOc1ccccc1NC(=O)Cn1c(=O)c(OCC)nc2cnccc21 | n | x | 12 | n | n | n | n
COc1ccc(C(=O)NNS(=O)(=O)c2ccccc2)cc1 | n | n | 0.0 | n | n | n | n
COc1ccccc1Cc1c(-c2ccc(C)cc2)nc2ccc(C)cn12 | x | n | x | x | x | x | x
CC1(NC(=O)CC(c2ccccc2)(c2ccccc2)c2ccccc2)CCN(CCCc2ccccc2)C1=O (stereo not drawn) | n | n | n | n | n | n | x
Cc1ccc2c(c1)C(c1ccccc1)N(C(=O)c1ccc(Br)o1)CC(=O)N2 (stereo not drawn) | n | n | n | n | n | n | x
CCCCn1c(SCC(=O)Nc2sc3c(c2C(N)=O)CCC3)nnc1-c1ccccc1 | n | n | 8.3 | n | n | n | n
CCN1C(=O)/C(=C/c2ccc(C)o2)N(C)C1=S | n | n | 0.0 | n | n | n | n

Compound activity deposited in PubChem by several laboratories.
